Results reported in ChEMBL document CHEMBL1148646, “6-N,N-dimethylamino-2,3-naphthalimide: a new environment-sensitive fluorescent probe in delta- and mu-selective opioid peptides” (J Med Chem, 2006).
Residues, ends and D or L forms follow the SMILES beside them.

How the values were obtained:
[1] = molecular target: Opioid receptors; mu & delta (Rattus norvegicus) (UniProt P33533+P33535); test: Selectivity for rat delta opioid receptor over mu opioid receptor; type: protein assay
[2] = molecular target: Delta-type opioid receptor (Mus musculus) (UniProt P32300); test: (§1) Functional bioactivity against delta opioid receptor in mouse vas deferens; type: tissue-based
Chain of Delta-type opioid receptor (Mus musculus) (P32300 whole entry): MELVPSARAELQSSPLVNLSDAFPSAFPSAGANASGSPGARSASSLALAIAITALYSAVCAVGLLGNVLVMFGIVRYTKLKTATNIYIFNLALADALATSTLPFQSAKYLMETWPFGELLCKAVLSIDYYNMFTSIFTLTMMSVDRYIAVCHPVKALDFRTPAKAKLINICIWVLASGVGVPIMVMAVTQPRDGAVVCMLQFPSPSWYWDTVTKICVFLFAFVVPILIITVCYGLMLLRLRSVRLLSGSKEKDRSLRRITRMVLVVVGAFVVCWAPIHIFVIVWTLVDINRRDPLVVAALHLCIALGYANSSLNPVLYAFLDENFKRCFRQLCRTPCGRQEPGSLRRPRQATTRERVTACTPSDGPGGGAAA
How it was run: (§2)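 MVD strips field-stimulated with supramaximal bipolar rectangular pulses. Agonist read-out is inhibition of the electrically evoked twitch, referenced to deltorphin C, with IC50 taken from dose-response curves. For antagonism, compound is added 5 min before deltorphin C, and pA2 comes from Schild plot of the rightward curve shift. At least six experiments on fresh tissue; mean ± SE.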

Mu-type opioid receptor [3] = molecular target: Mu-type opioid receptor (Cavia porcellus, UniProt P97266); test: Functional bioactivity against mu opioid receptor in guinea-pig ileum; type: tissue-based
Chain of Mu-type opioid receptor (Cavia porcellus, UniProt P97266) (P97266 whole entry): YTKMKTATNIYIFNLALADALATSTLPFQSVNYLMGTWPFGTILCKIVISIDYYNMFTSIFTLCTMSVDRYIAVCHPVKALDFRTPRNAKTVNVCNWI
How it was run: as §2, with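 “Myenteric plexus-longitudinal muscle from male guinea pig ileum,” for “MVD strips”, “dermorphin,” for “deltorphin C,”, “plot.” for “plot of the rightward curve shift.”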

Mu-type opioid receptor [4] = molecular target: Mu-type opioid receptor (Rattus norvegicus, UniProt P33535); test: Displacement of [3H]DAMGO from rat mu opioid receptor in brain P2 synaptosomes; type: subcellular
Chain of Mu-type opioid receptor (Rattus norvegicus, UniProt P33535) (P33535 whole entry): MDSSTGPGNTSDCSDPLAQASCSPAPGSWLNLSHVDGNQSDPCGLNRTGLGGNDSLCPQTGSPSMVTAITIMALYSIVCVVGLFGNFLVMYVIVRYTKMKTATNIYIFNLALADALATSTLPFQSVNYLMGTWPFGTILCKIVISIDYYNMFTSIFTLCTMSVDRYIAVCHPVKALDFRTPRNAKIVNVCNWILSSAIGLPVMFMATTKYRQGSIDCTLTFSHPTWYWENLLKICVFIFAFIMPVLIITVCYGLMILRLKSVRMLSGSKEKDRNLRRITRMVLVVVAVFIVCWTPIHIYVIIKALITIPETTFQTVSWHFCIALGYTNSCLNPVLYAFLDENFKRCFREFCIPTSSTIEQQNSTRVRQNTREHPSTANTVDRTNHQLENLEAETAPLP
How it was run: (§3)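 Rat brain synaptosome (P2) membranes, preincubated to remove endogenous opioid peptides, stored at -80 °C in buffered 20% glycerol. Five to eight ligand concentrations, each in duplicate, with independent repeats on different synaptosome preparations. Bound radioligand collected on glass fiber filters soaked in 0.1% polyethylenimine and washed thrice in ice-cold buffered BSA. Ki by Cheng-Prusoff; mean ± SE.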

[5] = molecular target: Delta-type opioid receptor (Rattus norvegicus, UniProt P33533); test: Displacement of [3H]deltorphin C from rat delta opioid receptor in brain P2 synaptosomes; type: subcellular; how it was run: as §3
Chain of Delta-type opioid receptor (Rattus norvegicus, UniProt P33533) (P33533 whole entry): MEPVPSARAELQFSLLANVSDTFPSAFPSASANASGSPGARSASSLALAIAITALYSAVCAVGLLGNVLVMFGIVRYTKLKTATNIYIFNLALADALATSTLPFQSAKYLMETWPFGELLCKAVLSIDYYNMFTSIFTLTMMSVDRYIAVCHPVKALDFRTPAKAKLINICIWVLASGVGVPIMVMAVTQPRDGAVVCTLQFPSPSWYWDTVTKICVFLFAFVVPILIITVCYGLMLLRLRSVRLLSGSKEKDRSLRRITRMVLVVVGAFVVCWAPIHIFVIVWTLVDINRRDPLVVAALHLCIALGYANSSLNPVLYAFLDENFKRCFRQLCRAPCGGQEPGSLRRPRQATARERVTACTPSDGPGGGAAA

[6] = molecular target: Delta-type opioid receptor (Mus musculus, UniProt P32300); test: as §1; type: tissue-based; how it was run: as §2
Chain of Delta-type opioid receptor (Mus musculus, UniProt P32300) (P32300 whole entry): as the sequence (P32300 whole entry) above

Chain of Opioid receptors; mu & delta (Rattus norvegicus) (P33533 whole entry, looked up): as the sequence (P33533 whole entry) above
Chain of Opioid receptors; mu & delta (Rattus norvegicus) (P33535 whole entry, looked up): as the sequence (P33535 whole entry) above

Compound	Ratio Ki [1]	max activation [2] [%]	Activity ([2]; filed as partial agonist)	IC50 (Mu-type opioid receptor [3]) [nM]	Ki (Mu-type opioid receptor [4]) [nM]	Ki [5] [nM]	IC50 [6] [nM]	Activity ([2]; filed as antagonist)
CN(C)c1ccc2cc3c(cc2c1)C(=O)N(CC(NC(=O)[C@@H]1CCCN1C(=O)[C@@H](N)Cc1ccc(O)cc1)C(=O)N[C@@H](Cc1ccccc1)C(N)=O)C3=O (some centres not stated)	4.1	22	Partial agonist	–	–	–	–	–
Cc1cc(O)cc(C)c1C[C@H](N)C(=O)N1Cc2ccccc2C[C@H]1C(=O)N[C@@H](CCC(=O)O)C(=O)N[C@@H](CN1C(=O)c2cc3ccc(N(C)C)cc3cc2C1=O)C(N)=O (HELM PEPTIDE1{[Cc1cc(O)cc(C)c1C[C@H](N)C(=O)[*:2]].[Tic].E.[CN(C)c1ccc2cc3c(cc2c1)C(=O)N(C[C@H](N[*:1])C(=O)[*:2])C3=O].[am]}$$$$V2.0)	–	–	–	100	7880	7.8	–	–
N[C@@H](Cc1ccc(O)cc1)C(=O)N1CCC[C@H]1C(=O)N[C@@H](Cc1ccccc1)C(=O)N[C@@H](Cc1ccccc1)C(=O)NCCCCC/N=C(S)/N=C1/C=CC(=C2c3ccc(O)cc3Oc3cc(O)ccc32)C(C(=O)O)=C1	–	20	Partial agonist	120	252	668	200	–
CN(C)c1ccc2cc3c(cc2c1)C(=O)N(CC(NC(=O)CCCCCNC(=O)[C@H](Cc1ccccc1)NC(=O)[C@H](Cc1ccccc1)NC(=O)[C@@H]1CCCN1C(=O)[C@@H](N)Cc1ccc(O)cc1)C(N)=O)C3=O (some centres not stated) (HELM PEPTIDE1{Y.P.F.F.[O=C(CCCCCN[*:1])[*:2]].[CN(C)c1ccc2cc3c(cc2c1)C(=O)N(CC(N[*:1])C(=O)[*:2])C3=O].[am]}$$$$V2.0)	–	29	Partial agonist	–	–	–	–	–
CN(C)c1ccc2cc3c(cc2c1)C(=O)N(C[C@H](NC(=O)CCCCCNC(=O)[C@H](Cc1ccccc1)NC(=O)[C@H](Cc1ccccc1)NC(=O)[C@@H]1CCCN1C(=O)[C@@H](N)Cc1ccc(O)cc1)C(N)=O)C3=O (HELM PEPTIDE1{Y.P.F.F.[O=C(CCCCCN[*:1])[*:2]].[CN(C)c1ccc2cc3c(cc2c1)C(=O)N(C[C@H](N[*:1])C(=O)[*:2])C3=O].[am]}$$$$V2.0)	–	–	–	253	244	5940	300	–
Cc1cc(O)cc(C)c1C[C@H](N)C(=O)N1Cc2ccccc2CC1C(=O)N[C@@H](CCC(=O)O)C(=O)NCCCCCC(=O)NC(CN1C(=O)c2cc3ccc(N(C)C)cc3cc2C1=O)C(N)=O (some centres not stated)	261	–	–	–	–	–	–	Antagonist
CN(C)c1ccc2cc3c(cc2c1)C(=O)N(C[C@H](NC(=O)[C@@H]1CCCN1C(=O)[C@@H](N)Cc1ccc(O)cc1)C(=O)N[C@@H](Cc1ccccc1)C(N)=O)C3=O	–	–	–	389	3420	839	500	–
Cc1cc(O)cc(C)c1C[C@H](N)C(=O)N1Cc2ccccc2C[C@H]1C(=O)N[C@@H](CCC(=O)O)C(=O)NCCCCCC(=O)N[C@@H](CN1C(=O)c2cc3ccc(N(C)C)cc3cc2C1=O)C(N)=O	–	–	–	244	41.3	0.158	–	–
